Series [1] can be described thus: Stability of the compound in buffer of pH 1 at 2 mg after 6 hrs by 31P NMR spectroscopy. Format: physicochemical. The settings on record: pH 1, 6 h. In a few lines: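 2.0 mg compound in 0.2 mL acetone-d6 plus 0.3 mL pH 1 buffer (equal parts 0.2 M HCl and 0.2 M KCl). In situ 31P NMR (202 MHz) at 37 °C, spectra every 30 min over 14 h.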
The nature of series [2]: Cytotoxicity against human TZM-bl cells assessed as cell viability by tetrazolium dye assay. Format: cell-based.
The nature of series [3]: Selectivity index, ratio of CC50 for HepG2.2.15 cells to EC50 for HBV ayw1 infected in human HepG2(2.2.15) cells assessed as reduction in viral replication by measuring extracellular viral DNA copy. In a few lines: (§1)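 HepG2.2.15 cells (two copies of HBV ayw1 genome), 1.5 × 10^4/well in DMEM with 2% FBS and 380 μg/mL G418. After 16–24 h, compound added in triplicate, medium with compound renewed at day 3. Supernatant collected at day 6, Pronase-treated, and extracellular HBV DNA measured by TaqMan qPCR (precore/core) against an HBV DNA standard curve. EC50/EC90 derived; CC50 by MTS uptake.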

Series [4] in a line: Selectivity index, ratio of CC50 for human TZM-bl cells to EC50 for CCR5 tropic HIV1 BaL infected in human TZM-bl cells. The format is toxicity, cell-based. The settings on record: read-out: Ratio CC50/EC50.
Series [5] concerns Human immunodeficiency virus 1. Briefly: Antiviral activity against CXCR4-tropic HIV-1 NL4-3 infected in human TZM-bl cells assessed as inhibition of virus-induced cytopathic effect preincubated with cells for 30 mins followed by viral infection measured after 48 hrs in presence of p-24 HIV-1 Ag by luciferase reporter gene assay. Format: functional, cell-based. The settings on record: Human immunodeficiency virus 1, NL4-3, TZM-bl. The procedure, abridged: (§2)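 TZM-bl cells, 1 × 10^4 per well in DMEM with 10% FBS and 10 mM […], incubated 30 min at 37 °C with compound. Then HIV-1 NL4.3 (X4) or BaL (R5) added at 100 pg p24 Ag per well. After 48 h, cells lysed with luciferase substrate. Tat-induced luminescence read after 10 min dark incubation as a measure of replication.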

Series [6] in a line: Cytotoxic activity against HEL cells assessed as alteration of cell morphology after 3 days by microscopic method. The format is cell-based. The settings on record: human. In a few lines:
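HEL cells with compound; MCC is the lowest concentration giving microscopically detectable alteration of cell morphology.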

The subject of the next series is Hepatitis B virus. Briefly: Antiviral activity against HBV ayw1 infected in human HepG2(2.2.15) cells assessed as reduction in viral replication by measuring extracellular viral DNA copy number after 6 days by real-time qPCR method. Format: functional, cell-based. The settings on record: ayw1, HepG2 2.2.15, 144 h. In a few lines: as §1
On the technique in general: Real-time PCR tracks product formation cycle by cycle.

The nature of series [7]: Selectivity index, ratio of CC50 for human TZM-bl cells to EC50 for CXCR4-tropic HIV-1 NL4-3 infected in human TZM-bl cells. The format is toxicity, cell-based. The settings on record: read-out: Ratio CC50/EC50.
The test system of series [8] is Human alphaherpesvirus 3. Description: Antiviral activity against thymidine kinase deficient Varicella-Zoster virus 07-1 infected in HEL cells assessed as inhibition of plaque formation. The format is functional, cell-based. The settings on record: Human alphaherpesvirus 3, 07-1, HEL. The procedure, abridged: (§3)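 HEL fibroblast monolayers inoculated with 100 CCID50 HCMV (AD-169, Davis) or 20 PFU VZV (TK+ Oka, TK− 07-1). Adsorbed 1–2 h, inoculum removed, then incubated with compound dilutions. HCMV cytopathicity or VZV plaques scored once untreated infected controls reached completion. EC50 is 50% reduction. SI is CC50/EC50, and the potency ratio is the ratio of EC50s.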

A short description of series [9]: Cytotoxicity against human HepG2.2.15 cells assessed as cell viability by tetrazolium dye uptake assay. The format is cell-based, HepG2 2.2.15. The procedure, abridged: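 HepG2.2.15 cells (two integrated copies of HBV ayw1 genome) were seeded at 1.5 × 10^4 cells/well in DMEM with 2% FBS, 380 μg/mL G418, glutamine, antibiotics and nonessential amino acids. After 16−24 h, medium with various compound concentrations was added in triplicate and renewed on day 3. After 6 days of treatment, viability was read by MTS uptake and CC50 was calculated.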

Series [10] relates to Human immunodeficiency virus 1. Briefly: Antiviral activity against CCR5 tropic HIV1 BaL infected in human TZM-bl cells assessed as inhibition of virus-induced cytopathic effect preincubated with cells for 30 mins followed by viral infection measured after 48 hrs in presence of p-24 HIV-1 Ag by luciferase reporter gene assay. The format is functional, cell-based. The conditions noted are these: Human immunodeficiency virus 1, BaL. In a few lines:
as §2

Series [11] deals with Human betaherpesvirus 5. Description: Antiviral activity against HCMV Davis strain infected in HEL cells assessed as inhibition of virus-induced cytopathic effect. The format is functional, cell-based. The conditions noted are these: Human betaherpesvirus 5, Davis. In a few lines:
as §3
(In general: Protection from cytopathic effect is a common read-out in antiviral testing.)

Series [12] has as its system Human betaherpesvirus 5. Briefly: Antiviral activity against Human cytomegalovirus AD169 infected in HEL cells assessed as inhibition of virus-induced cytopathic effect. Format: functional, cell-based. The settings on record: Human betaherpesvirus 5, AD169, HEL. In a few lines:
as §3

A short description of series [13]: Stability of the compound in phosphate buffer of pH 8 at 1 mg after 2 hrs by 31P NMR spectroscopy. The format is physicochemical. The conditions noted are these: pH 8, 2 h. In a few lines: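 1 mg compound in 0.2 mL acetone-d6 plus 0.3 mL pH 8 buffer (0.1 M Na2HPO4 adjusted with 0.1 M HCl). In situ 31P NMR (202 MHz) at 37 °C, spectra every 30 min over 14 h.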

The test system of series [14] is Human alphaherpesvirus 3. Briefly: Antiviral activity against thymidine kinase expressing Varicella-Zoster virus Oka strain assessed as inhibition of plaque formation. Format: functional. The conditions noted are these: Human alphaherpesvirus 3, strain Oka vaccine. In a few lines:
as §3

The term CC50 denotes the concentration giving 50% cytotoxicity. As usually defined, the EC50 is the concentration needed to bring the measured effect to its halfway point. As a reminder, the EC90 is the point of the concentration-response curve where the effect stands at 90%. Consider `CCCCCOC(=O)C[C@H](NP(=O)(CO[C@H](CF)Cn1cc(C)c(=O)[nH]c1=O)Oc1ccccc1)C(=O)OCCCCC` (stereo partly specified), for which the Stability result in series [1] and in [13] was “Unstable” in each case. The figures for the CC50 in series [2] and in series [9] were 43.4 µM and 33.5 µM, respectively. Moreover, the “Ratio CC50/EC50” value in [3] is listed as below 1. Moreover, the selectivity ratio in series [4] and in series [7] was below 1 in each case. In addition, the EC50 in series [5] was above 43.4 µM; in the series with Hepatitis B virus, 42.4 µM; with Human alphaherpesvirus 3 [8], 23.1 µM; in series [10] it was above 43.4 µM; in the series with Human betaherpesvirus 5 [11], above 31.9 µM; in the series on Human betaherpesvirus 5 [12] it was above 31.9 µM. Moreover, the EC50 in the series on Human alphaherpesvirus 3 [14] was 19.7 µM. Besides, in series [6], the MCC at 72 h was 159 µM. Further, in the series with Hepatitis B virus, the concentration for an effect of 90% (EC90) is above 100 µM.
